Experimental findings from ChEMBL document CHEMBL1800057, “Discovery of dual inducible/neuronal nitric oxide synthase (iNOS/nNOS) inhibitor development candidate 4-((2-cyclobutyl-1H-imidazo[4,5-b]pyrazin-1-yl)methyl)-7,8-difluoroquinolin-2(1H)-one (KD7332) part 2: identification of a novel, potent, and selective series of benzimidazole-quinolinone …” (J Med Chem, 2010) are described below.

SMILES strings stand for the structures.

By inhibition in vivo is commonly meant the relative decrease from the control value, in per cent. As a reminder, the inhibition is the percentage by which the read-out fell short of the control.

For series [1], the system named is Mus musculus. The experiment in a line: Inhibition of LPS-induced iNOS activation in BALB/c mouse assessed as plasma nitrate levels at 30 mg/kg administered via oral gavage before LPS challenge measured after 6 to 8 hrs using 2,3-diaminonaphthalene by fluorescence assay relative to control. In kind it is functional. Summed up:
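Male BALB/c mice dosed by oral gavage (90% PEG/5% Tween 80/5% PVP + 0.5% w/v CMC) immediately before LPS (10 mg/kg ip in 0.9% NaCl). Mice killed at 6 h. EDTA plasma analysed for nitrate and drug levels; nitrite measured by DAN fluorescence.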

The species entered for series [2] is Homo sapiens. Briefly: Ratio of IC50 for human nNOS to EC50 for human iNOS.
The target of series [3] is T1, Nitric oxide synthase 3 (Homo sapiens) (UniProt P29474).
T1 sequence (whole entry): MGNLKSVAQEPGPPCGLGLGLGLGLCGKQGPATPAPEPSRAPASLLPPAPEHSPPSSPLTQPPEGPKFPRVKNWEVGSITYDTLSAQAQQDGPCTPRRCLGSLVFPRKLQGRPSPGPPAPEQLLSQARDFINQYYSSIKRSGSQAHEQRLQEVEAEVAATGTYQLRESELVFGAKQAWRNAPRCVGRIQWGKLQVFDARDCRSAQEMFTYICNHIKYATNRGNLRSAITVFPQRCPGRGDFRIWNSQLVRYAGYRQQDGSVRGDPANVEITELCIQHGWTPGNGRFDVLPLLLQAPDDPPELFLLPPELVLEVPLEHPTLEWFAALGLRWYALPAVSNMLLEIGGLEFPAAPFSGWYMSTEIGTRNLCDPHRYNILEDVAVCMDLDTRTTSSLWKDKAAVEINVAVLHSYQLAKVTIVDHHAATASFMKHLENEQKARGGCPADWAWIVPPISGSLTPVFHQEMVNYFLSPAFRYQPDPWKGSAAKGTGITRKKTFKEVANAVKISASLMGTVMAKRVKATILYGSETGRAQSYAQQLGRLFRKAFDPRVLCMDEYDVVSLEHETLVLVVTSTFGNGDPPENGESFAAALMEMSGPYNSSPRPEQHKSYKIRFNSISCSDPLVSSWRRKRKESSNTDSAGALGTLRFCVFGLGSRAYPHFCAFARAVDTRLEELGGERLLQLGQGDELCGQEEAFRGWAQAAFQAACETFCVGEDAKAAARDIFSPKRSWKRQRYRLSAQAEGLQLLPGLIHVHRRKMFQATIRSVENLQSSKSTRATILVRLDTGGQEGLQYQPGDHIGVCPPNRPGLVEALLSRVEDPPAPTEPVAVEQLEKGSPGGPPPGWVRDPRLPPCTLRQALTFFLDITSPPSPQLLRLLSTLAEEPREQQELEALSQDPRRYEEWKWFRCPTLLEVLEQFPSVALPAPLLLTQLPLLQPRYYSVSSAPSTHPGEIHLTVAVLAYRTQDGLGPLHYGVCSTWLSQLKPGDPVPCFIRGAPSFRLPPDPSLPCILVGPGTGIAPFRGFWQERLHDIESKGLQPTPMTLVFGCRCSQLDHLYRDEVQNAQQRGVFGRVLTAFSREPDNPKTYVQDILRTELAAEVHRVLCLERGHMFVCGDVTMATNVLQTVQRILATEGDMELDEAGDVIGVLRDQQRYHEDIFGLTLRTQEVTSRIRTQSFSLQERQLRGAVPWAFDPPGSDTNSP
Briefly: Inhibition of human eNOS expressed in HEK293 cells assessed as inhibition A23187 induced nitric oxide production at 100 uM incubated for 24 hrs measured after 18 hrs of […] challenge using 2,3-diaminonaphthalene by fluorescence assay. The format is cell-based.

The species entered for series [4] is Homo sapiens. Briefly: Ratio of IC50 for human eNOS to EC50 for human iNOS.
For series [5], the target named is Cytochrome P450 3A4 (Homo sapiens, UniProt P08684). Briefly: Inhibition of human CYP3A4 at >100 uM. The format is ADME.
Sequence of Cytochrome P450 3A4 (P08684 whole entry): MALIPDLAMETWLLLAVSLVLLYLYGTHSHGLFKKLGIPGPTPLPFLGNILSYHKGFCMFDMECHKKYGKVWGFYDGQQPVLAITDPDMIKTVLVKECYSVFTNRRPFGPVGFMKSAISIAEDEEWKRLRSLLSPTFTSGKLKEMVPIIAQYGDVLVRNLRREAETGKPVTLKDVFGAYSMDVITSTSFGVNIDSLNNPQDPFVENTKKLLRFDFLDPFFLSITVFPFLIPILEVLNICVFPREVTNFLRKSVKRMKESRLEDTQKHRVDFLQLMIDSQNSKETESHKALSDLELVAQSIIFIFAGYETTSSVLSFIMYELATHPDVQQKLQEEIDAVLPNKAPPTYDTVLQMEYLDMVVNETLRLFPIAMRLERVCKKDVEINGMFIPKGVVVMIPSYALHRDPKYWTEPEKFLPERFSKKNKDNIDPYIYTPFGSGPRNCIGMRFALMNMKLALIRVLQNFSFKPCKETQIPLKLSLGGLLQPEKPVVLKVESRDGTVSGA
Series [6] deals with Cytochrome P450 2C19 (Homo sapiens, UniProt P33261). The experiment in a line: Inhibition of human CYP2C19 at >38 uM. The format is ADME.
Sequence of Cytochrome P450 2C19 (P33261 whole entry): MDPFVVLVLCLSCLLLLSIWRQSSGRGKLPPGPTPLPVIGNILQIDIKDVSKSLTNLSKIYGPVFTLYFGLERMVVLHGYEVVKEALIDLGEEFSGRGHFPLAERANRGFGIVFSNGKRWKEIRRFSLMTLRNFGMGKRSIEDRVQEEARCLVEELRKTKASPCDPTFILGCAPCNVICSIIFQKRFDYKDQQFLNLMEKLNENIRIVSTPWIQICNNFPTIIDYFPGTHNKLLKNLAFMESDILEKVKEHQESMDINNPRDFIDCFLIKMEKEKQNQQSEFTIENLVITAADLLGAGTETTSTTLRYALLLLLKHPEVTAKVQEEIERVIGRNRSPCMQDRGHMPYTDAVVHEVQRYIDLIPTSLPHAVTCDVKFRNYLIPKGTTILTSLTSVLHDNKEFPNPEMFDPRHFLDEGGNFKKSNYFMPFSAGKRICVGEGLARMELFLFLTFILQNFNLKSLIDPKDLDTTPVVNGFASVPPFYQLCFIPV
The test system of series [7] is Brain. Briefly: Drug uptake in rat brain by microdialysis relative to compound plasma level. The format is ADME, tissue-based. As to conditions: in vivo.
Series [8] deals with Mus musculus. The experiment in a line: Neurotoxicity in C57Bl/6j mouse assessed as inability to maintain equilibrium on rotarod up to 1000 mg/kg, po determined 1 to 3 hrs postdose by rotarod test. In kind it is toxicity, organism-based. Also noted: dose 1000 mg/kg, route oral. As to conditions: in vivo. Summed up:
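Male C57Bl/6j mice were acclimated to the rotarod at 4 rpm, then given two training sessions on an accelerating rod (4-40 rpm over 300 s). Only mice with latencies >60 s were kept. After oral dosing, latency to fall from the accelerating rod was recorded at 1, 2 and 3 h.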
(In general: The rotarod test checks motor coordination on a turning rod.)

Consider `CC(C)Cc1nc2ccccc2n1Cc1cc(=O)[nH]c2c(F)c(F)ccc12`, for which the inhibition in vivo at 30 mg/kg in series [1] is 85%. Moreover, the Ratio EC50 was 1.8 in series [2] and over 263 in series [4]. Further, the inhibition in series [3] is under 50%.

On to `O=c1cc(Cn2c(C3CCC3)nc3nccnc32)c2ccc(F)c(F)c2[nH]1`, for which the “inhibition (INH)” value in series [5] and in series [6] was under 50% throughout. The compound further returned a Drug uptake in series [7] of 2%. Also, the Activity entry in series [8] is given as “Non-toxic”.
